Structures can show the parent of a compound that is named as a salt. Each block holds one compound with its values, some of them ahead of it. Peptide text beside a SMILES is read from it. * marks the point of attachment. Cbz = O=C(OCc1ccccc1)*; CH2F = FC*
Key:
LPS-primed iBMDMs = experiment: Immunoblot of caspase-1, GSDMD, pro-IL-1β cleavage and IL-1β release; assay type: cell-based, mouse; settings: 1 hr before nigericin; lysates 1 hr later
How it was run: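 Mouse iBMDMs were pretreated for 1 hr with test compound, Bay 11-7082, necrosulfonamide or z-VAD-fmk, then given nigericin. Whole cell lysates and culture supernatants were harvested 1 hr after nigericin and immunoblotted with the indicated antibodies. Data come from three independent experiments.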

human GSDMD = biological target: T1, human GSDMD (Homo sapiens, UniProt P57764); assay type: biochemical; settings: for Inhibition of GSDMD and caspase-11-mediated liposome leakage (in words): GSDMD 0.3 μM plus caspase-11 0.15 μM, LDC7559 at up to 50 μM
T1 sequence (P57764 1-484): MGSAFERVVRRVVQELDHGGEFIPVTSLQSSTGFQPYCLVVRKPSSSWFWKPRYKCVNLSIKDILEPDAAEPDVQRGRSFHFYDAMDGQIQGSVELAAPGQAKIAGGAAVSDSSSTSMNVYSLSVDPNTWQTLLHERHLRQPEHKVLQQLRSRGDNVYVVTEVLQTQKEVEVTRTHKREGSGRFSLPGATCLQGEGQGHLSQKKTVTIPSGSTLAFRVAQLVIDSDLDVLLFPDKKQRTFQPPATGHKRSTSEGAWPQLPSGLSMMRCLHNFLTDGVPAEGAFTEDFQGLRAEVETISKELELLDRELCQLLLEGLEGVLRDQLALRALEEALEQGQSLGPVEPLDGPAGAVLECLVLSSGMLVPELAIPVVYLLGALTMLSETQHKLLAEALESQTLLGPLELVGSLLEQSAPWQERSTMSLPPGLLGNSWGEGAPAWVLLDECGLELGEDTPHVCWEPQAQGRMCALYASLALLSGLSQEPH

THP-1 = experiment: Nigericin-induced IL-1β secretion, ELISA; assay type: cell-based, human; settings: potency comparable to z-VAD-fmk
HT-29 cells = experiment: Necroptosis induced by TNF, SMAC mimetic and z-VAD-fmk, CellTiter-Glo; assay type: cell-based; settings: disulfiram 10 and 50 μM, NSA 2 μM, Nec 10 μM; 1 hr pretreatment; 24 hrs
How it was run: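 HT-29 cells were pretreated for 1 hr. Necroptosis was then induced with TNF (20 ng/ml), SMAC mimetic (100 nM) and z-VAD-fmk (20 μM). Viability was read 24 hrs later as ATP by CellTiter-Glo luminescence.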

LPS-primed THP-1 cells [1] = experiment: ASC speck formation, immunofluorescence; assay type: cell-based, human; settings: 30 μM, 1 hr before nigericin; 20 min after nigericin
How it was run: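 THP-1 cells were differentiated with 50 nM PMA for 36 hrs, primed with LPS (1 μg/ml) for 4 hrs, and pretreated with test compound, vehicle or z-VAD-fmk, then given nigericin (20 μM). Cells on coverslips were fixed in 4% paraformaldehyde for 15 min, permeabilized in 0.1% Triton X-100 for 5 min and blocked in 5% BSA for 1 hr. ASC was then immunostained.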

pre-cleaved mouse GSDMA3 = biological target: T2, pre-cleaved mouse GSDMA3 (Mus musculus, UniProt Q5Y4Y6); experiment: Liposome leakage by pre-cleaved GSDMA3; assay type: biochemical; settings: pre-cleaved mouse GSDMA3 0.3 μM
T2 sequence (Q5Y4Y6 with tags, fused parts or gaps limits assumed): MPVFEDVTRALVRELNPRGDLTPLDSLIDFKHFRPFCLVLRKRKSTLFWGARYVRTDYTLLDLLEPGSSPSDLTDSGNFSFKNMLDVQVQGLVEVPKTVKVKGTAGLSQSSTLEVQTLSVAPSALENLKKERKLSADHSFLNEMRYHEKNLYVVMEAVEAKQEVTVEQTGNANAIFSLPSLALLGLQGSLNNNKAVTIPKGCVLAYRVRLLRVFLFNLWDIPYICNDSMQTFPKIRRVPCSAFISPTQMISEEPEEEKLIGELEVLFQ

LPS-primed THP-1 cells [2] = experiment: Immunoblot of caspase-1, GSDMD, pro-IL-1β cleavage and IL-1β release; assay type: cell-based, human; settings: 30 μM, 1 hr before nigericin
iBMDM = experiment: LPS transfection-induced IL-1β secretion, ELISA; assay type: cell-based, mouse; settings: 2.5 h; potency comparable to z-VAD-fmk
C57BL/6J mice = experiment: LPS-induced sepsis, survival; assay type: in vivo, mouse; settings: LPS 25 mg/kg; 50 mg/kg i.p. 4 hrs before and daily after LPS
LPS-primed THP-1 = experiment: LPS + nigericin cell death with or without Cu; assay type: cell-based, human; settings: with versus without Cu(II)
Mouse iBMDMs = experiment: AIM2 inflammasome cell death, poly; assay type: cell-based; settings: 5–40 μM, 1 hr pretreatment, 4 hrs
LPS-primed THP-1 cells [3] = experiment: GSDMD membrane staining and pyroptotic bubbles, confocal microscopy; assay type: cell-based, human; settings: 30 μM; 30 min after nigericin
How it was run: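 PMA-differentiated THP-1 cells were primed with LPS (1 μg/ml, 4 hrs), pretreated for 1 hr and given nigericin. They were fixed (4% PFA), permeabilized (0.1% Triton X-100), blocked (5% BSA) and stained with an in-house mouse monoclonal anti-GSDMD antibody. Confocal images were scored for cells with membrane GSDMD staining and pyroptotic bubbles across 40 high-power fields per sample, in 5 independent experiments. Two-tailed Student's t-test was used.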

Proteolytic processing of caspase-1, GSDMD and pro-IL-1β (LPS-primed iBMDMs): inhibited | Inhibition of GSDMD and caspase-11-mediated liposome leakage (in words) (human GSDMD): moderately inhibited
Compound: Cc1ccc(S(=O)(=O)/C=C/C#N)cc1 [Bay 11–7082]

Compound: CCN(CC)C(=S)SSC(=S)N(CC)CC [C-23, tetraethylthiuram disulfide]
Nigericin-induced IL-1β secretion (THP-1): inhibited | Effect on necroptosis (cell viability) (HT-29 cells): no effect | ASC speck formation (LPS-primed THP-1 cells [1]): only modestly inhibited | Inhibition of pore formation of pre-cleaved GSDMA3 (pre-cleaved mouse GSDMA3): did not inhibit | Incubation time at which inhibition of liposome leakage was seen (human GSDMD; preincubation with GSDMD 2–90 min, 0–5.6 μM): ≤ 2 min | IL-1β in culture supernatant (LPS-primed THP-1 cells [2]; immunoblot): no IL-1β was detected | LPS transfection-induced IL-1β secretion (iBMDM): inhibited | Survival of Casp1–/– mice (C57BL/6J mice): protected | Decrease of IC50 for inhibiting pyroptosis with Cu(II) (LPS-primed THP-1): 24 fold | Effect on AIM2 inflammasome-triggered cell death (Mouse iBMDMs): impaired cell death in a dose-dependent manner

Inhibition of GSDMD and caspase-11-mediated liposome leakage (in words) (human GSDMD): hardly any activity
Compound: COC(=O)/C=C/C(=O)OC [DMF, dimethyl fumarate]

Compound: COc1ccccc1-c1cc2n(n1)Cc1ccc(NC(C)=O)cc1OC2 [LDC7559]
Inhibition of GSDMD and caspase-11-mediated liposome leakage (in words) (human GSDMD): no activity

Proteolytic processing of caspase-1, GSDMD and pro-IL-1β (LPS-primed iBMDMs): inhibited | Inhibition of GSDMD and caspase-11-mediated liposome leakage (in words) (human GSDMD): moderately inhibited
Compound: COc1nccnc1NS(=O)(=O)c1ccc(NC(=O)/C=C/c2ccc([N+](=O)[O-])s2)cc1 [NSA, necrosulfonamide]
Effect on necroptosis (cell viability) (HT-29 cells): blocked

Inhibition of GSDMD and caspase-11-mediated liposome leakage (in words) (human GSDMD): hardly any activity
Compound: CN(C)C/C=C/C(=O)Nc1cc2c(Nc3ccc(F)c(Cl)c3)ncnc2cc1O[C@H]1CCOC1 [afatinib]

Inhibition of GSDMD and caspase-11-mediated liposome leakage (in words) (human GSDMD): hardly any activity
Compound: C=CC(=O)N1CCC[C@@H](n2nc(-c3ccc(Oc4ccccc4)cc3)c3c(N)ncnc32)C1 [ibrutinib]

Compound: CN1C(=O)C(Cc2c[nH]c3ccccc23)NC1=S (centres unmarked) [necrostatin-1]
Effect on necroptosis (cell viability) (HT-29 cells): blocked

Compound: COC(=O)C[C@H](NC(=O)[C@H](C)NC(=O)[C@@H](NC(=O)OCc1ccccc1)C(C)C)C(=O)CF [z-VAD-fmk] (Cbz-Val-Ala-Asp(OMe)-CH2F)
ASC speck formation (LPS-primed THP-1 cells [1]): not inhibited | Proteolytic processing of caspase-1, GSDMD and pro-IL-1β (LPS-primed THP-1 cells [2]; lysates 1 hr later): inhibited the processing of all 3 proteins | GSDMD membrane staining and appearance of pyroptotic bubbles (LPS-primed THP-1 cells [3]): completely blocked
